The values below come from paper PMC5147544 (Science signaling, 2016).

For experiment [1], the target named is endogenous mouse GPR83 in brain (hypothalamus, hippocampus, PVN) (mouse (endogenous in hypothalamus, hippocampus)) (UniProt P30731). The experiment can be described thus: radioligand binding.
For experiment [2] the following is noted: intracerebroventricular administration; cited from earlier work.
Experiment [3] concerns the target Neuro2A cells (Mus musculus, UniProt P30731). The experiment can be described thus: Neurite outgrowth assay. The format is cell-based. Particulars: 1 μM peptide, 16 to 20 hours at 37°C, protease inhibitor cocktail; Fig. 3A. In short, it runs like this:
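Neuro2A cells were plated on poly-L-lysine, 20,000 per well, in 10% FBS medium. Next day, in serum-free medium, cells got 1 μM peptide or vehicle with protease inhibitors for 16–20 h at 37°C. Sequential 40× images covered ~300–500 cells, with repeats on different days. Blinded scoring: a cell counted positive if its neurite was longer than twice the cell diameter.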

The target of experiment [4] is T1, hGPR83 (Homo sapiens, UniProt Q9NYM4). The experiment in a line: [35S]GTPγS binding in membranes from CHO hGPR83 cells. The format is biochemical. Particulars: membranes 20 μg; Fig. 4E. In short, it runs like this: (§1)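 Membranes (20 μg) were incubated 1 h at 30°C with peptide (0 to 1 μM final), 2 mM GDP and 0.5 nM [³⁵S]GTPγS. Buffer was 50 mM Hepes, 5 mM MgCl₂, 100 mM NaCl, 1 mM EDTA (pH 7.4) with protease inhibitors. Nonspecific binding was taken with 10 μM cold GTPγS, and basal as GDP without ligand. Samples were filtered on GF/B, washed three times with ice-cold 50 mM tris-Cl and counted by scintillation.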
A general note: GTPγS resists hydrolysis and so accumulates on activated G proteins.

Experiment [5] is described as follows: [35S]GTPγS binding in membranes from control CHO cells. The format is biochemical, Chinese hamster. Particulars: membranes 20 μg, CHO alone; Fig. 4E. The gist of the method:
as §1

The target in experiment [6] is T1, hGPR83. The experiment can be described thus: Displacement of [125I]Tyr-rPEN binding to CHO hGPR83 cell membranes. As to conditions: Fig. 4D. The gist of the method: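 Membranes were prepared from CHO cells expressing untagged hGPR83 by homogenising in ice-cold 20 mM tris-Cl, 250 mM sucrose, 2 mM EGTA, 1 mM MgCl₂ (pH 7.4), then spinning at 27,000g. Membranes (50 μg) were incubated 1 h at 37°C in 50 mM tris-Cl (pH 7.4) plus protease inhibitors with 3 nM [¹²⁵I]Tyr-rPEN and competitor peptide (0 to 10 μM). Samples were filtered on GF/B, washed three times with ice-cold buffer and counted by scintillation.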
For orientation: Loss of bound radioactivity is the signal in a displacement assay; it reports binding, not function.

Experiment [7] concerns the target mouse hypothalamic membranes (Mus musculus, UniProt P30731). The experiment can be described thus: Displacement of [125I]Tyr-rPEN binding in mouse hypothalamic membranes. As to conditions: [125I]Tyr-rPEN 3 nM, membranes 30 μg, peptide 0 to 10 μM; Fig. 1C.

The Kd is the concentration at which binding is half-saturated. Low readings indicate tighter binding, high ones weaker binding.

T1 sequence (Q9NYM4 17-423): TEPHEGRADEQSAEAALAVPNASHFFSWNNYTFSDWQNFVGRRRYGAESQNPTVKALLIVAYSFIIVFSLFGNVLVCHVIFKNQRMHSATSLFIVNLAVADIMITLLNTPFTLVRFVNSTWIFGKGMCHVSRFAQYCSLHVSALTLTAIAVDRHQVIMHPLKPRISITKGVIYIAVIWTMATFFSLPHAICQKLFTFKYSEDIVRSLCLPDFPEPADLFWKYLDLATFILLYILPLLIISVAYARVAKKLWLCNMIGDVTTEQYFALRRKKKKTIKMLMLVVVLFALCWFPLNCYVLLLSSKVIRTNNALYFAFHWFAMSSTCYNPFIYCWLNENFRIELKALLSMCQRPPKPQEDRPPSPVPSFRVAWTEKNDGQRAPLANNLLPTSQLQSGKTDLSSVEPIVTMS
Neuro2A cells, sequence (P30731 18-423): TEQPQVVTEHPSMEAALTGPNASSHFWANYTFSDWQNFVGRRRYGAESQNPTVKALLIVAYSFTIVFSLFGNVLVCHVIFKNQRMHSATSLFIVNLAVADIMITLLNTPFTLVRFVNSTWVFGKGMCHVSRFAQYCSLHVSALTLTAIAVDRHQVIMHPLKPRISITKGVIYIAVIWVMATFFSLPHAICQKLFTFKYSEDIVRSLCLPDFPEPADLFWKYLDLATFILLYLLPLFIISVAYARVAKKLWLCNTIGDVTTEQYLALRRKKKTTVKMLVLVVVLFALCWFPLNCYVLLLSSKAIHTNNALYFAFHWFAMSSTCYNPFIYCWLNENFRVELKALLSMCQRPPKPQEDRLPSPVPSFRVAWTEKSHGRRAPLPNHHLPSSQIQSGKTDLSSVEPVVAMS
mouse hypothalamic membranes, sequence (P30731 18-423): as above
endogenous mouse GPR83 in brain (hypothalamus, hippocampus, PVN) (mouse (endogenous in hypothalamus, hippocampus)), sequence (P30731 18-423): as above

“N-terminally tyrosinated, radioiodinated rat PEN (peptide)” displayed a Kd in experiment [1] of 8 nM.

For the substance “bigLEN: proSAAS-derived peptide bigLEN, species form not stated at this place (LETPAPQVPARRLLPP; Big LEN; UniProt Q9UHG2 245-260, looked up)”, the “effect on food intake” value in experiment [2] is on record as “did not elicit a significant effect”.

“rSAAS: rat SAAS, proSAAS-derived peptide (ARPVKEPRSLSAASAPLAETSTPLRL; Big SAAS; UniProt Q9QXU9 34-59, looked up)”: in experiment [3], the number of neurites entry is given as “significantly increased”.

Turning to neuropeptide Y [NPY], the GTPγS binding entry in experiment [4] and in experiment [5] was “small increase” throughout. The “displacement of [125I]Tyr-rPEN” value in experiment [6] (10 μM NPY, not significant (one-way ANOVA, P = 0.37)) is given as ~ 20%; in experiment [6] (NPY at concentrations below 1 μM, [125I]Tyr-rPEN 3 nM, membranes 50 μg), “did not displace”.

On to “mbigLEN: mouse bigLEN, proSAAS-derived neuropeptide that activates GPR171 (LENPSPQAPARRLLPP; Big LEN; UniProt Q9QXV0 243-258, looked up)”, for which the number of neurites entry in experiment [3] is recorded as “significantly increased”.

As for “PEN: proSAAS-derived peptide PEN, species form not stated at this place (AADHDVGSELPPEGVLGALLRV; PEN; UniProt Q9UHG2 221-242, looked up)”, the “effect on food intake” value in experiment [2] is recorded as “did not elicit a significant effect”.

As for LENPSPQAPA [rlittleLEN], the “competition for [125I]Tyr-rPEN binding” value in experiment [7] is reported as “did not compete for binding”.
